Results from ChEMBL document CHEMBL3045676, “Anti-tobacco mosaic virus (TMV) Quassinoids from Brucea javanica (L.) Merr” (J Agric Food Chem, 2010).
Calls of active or inactive are those of the source. The rule behind the calls is not given here.

Legend:
[1] = tested on: Tobacco mosaic virus; test: (§1) In vivo antiviral activity against Tobacco mosaic virus strain U1 (TMV) infected left side of Nicotiana glutinosa leaves assessed as decrease in local lesion numbers at 5 uM co-incubated with virus for 30 min before inoculation onto leaves measured at 3-4 days after viral challenge by half-leaf method; format: functional
Summary of the method: (§2)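 Half-leaf test on N. glutinosa at the 5-6-leaf stage. Compound was dissolved in DMSO, diluted in water and mixed with TMV (32 μg/mL in 0.01 M PBS) for 30 min, then rubbed onto the left half-leaf; the right half received virus plus DMSO. Local lesions were counted after 3-4 days, with three repetitions. Inhibition % = (C−T)/C×100 using mean lesion counts. IC50 was taken from a 1.25-20 μM series.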

[2] = tested on: Tobacco mosaic virus; test: as §1, with “10” for “5”; format: functional; summary of the method: as §2
[3] = tested on: Tobacco mosaic virus; test: Antiviral activity against Tobacco mosaic virus strain U1 (TMV) infected Nicotiana tabacum cv. K326 leaves assessed as decrease in Tobacco mosaic virus coat protein level at 20 uM at 25 degC treated at 6 hr after viral inoculation measured after 48 hr by leaf disk method/western blot analysis; format: functional, organism-based
Summary of the method: (§3)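 N. tabacum cv. K326 leaves (5-6-leaf stage) mechanically inoculated with TMV (32 μg/mL in 0.01 M PBS). After 6 h, 1 cm disks without major veins were cut and floated on compound solution, with DMSO negative control and ningnanmycin positive control, at 25 °C for 48 h. Coat protein was then detected by SDS-PAGE and Western blot with polyclonal anti-TMV antibody and AP-conjugated anti-rabbit IgG using NBT/BCIP; samples run in duplicate.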

[4] = tested on: Tobacco mosaic virus; test: as §1, with “1.25” for “5”; format: functional; summary of the method: as §2
[5] = tested on: Tobacco mosaic virus; test: as §1, with “2.5” for “5”; format: functional; summary of the method: as §2
[6] = tested on: Tobacco mosaic virus; test: Antiviral activity against Tobacco mosaic virus strain U1 (TMV) infected Nicotiana glutinosa leaves assessed as protective effect by decrease in local lesion number at 20 uM treated 6 hr prior to viral inoculation measured at 3-4 days after viral challenge; format: functional
Summary of the method: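 N. glutinosa plants pretreated with compound solutions (DMSO diluted in distilled water) or DMSO solution for 6 h, then inoculated with TMV and kept in an insect-free greenhouse 3-4 days until local lesions were visible; inhibition rate calculated from local lesion counts.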

[7] = tested on: Tobacco mosaic virus; test: as §1, with “20” for “5”; format: functional; summary of the method: as §2
[8] = tested on: Tobacco mosaic virus; test: In vivo antiviral activity against Tobacco mosaic virus strain U1 (TMV) infected left side of Nicotiana glutinosa leaves assessed as decrease in local lesion numbers co-incubated with virus for 30 min before inoculation onto leaves measured at 3-4 days after viral challenge by half-leaf method; format: functional, organism-based; summary of the method: as §2
[9] = tested on: Tobacco mosaic virus; test: Ratio of ningnamycin IC50 to compound IC50 for Tobacco mosaic virus strain U1 (TMV) infected left side of Nicotiana glutinosa leaves by half-leaf method; format: functional
Summary of the method: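 Ratio of IC50 values from the half-leaf N. glutinosa lesion assay, with ningnanmycin as the reference compound. Virus (32 μg/mL) was premixed with compound for 30 min before inoculation, and lesions were counted after 3-4 days.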

[10] = tested on: Tobacco mosaic virus; test: Antiviral activity against Tobacco mosaic virus strain U1 (TMV) infected Nicotiana tabacum cv. K326 leaves assessed as decrease in Tobacco mosaic virus coat protein level at 25 degC treated at 6 hr after viral inoculation measured after 48 hr by leaf disk method/western blot analysis; format: functional, organism-based; summary of the method: as §3

CC1=CC(=O)[C@@H](O)[C@]2(C)[C@H]3[C@@H](O)[C@H](O)[C@]4(C)OC[C@@]35[C@@H](C[C@@H]12)OC(=O)[C@H](O)[C@]54O [BRUCEINE D]
inhibition in vivo at 5 µM [1]: 47.9%
inhibition in vivo at 10 µM [2]: 66.7%
inhibition [3]: Active
inhibition in vivo at 1.25 µM [4]: 21.4%
inhibition in vivo at 2.5 µM [5]: 29.1%
inhibition at 20 µM [6]: 72.2%
inhibition in vivo at 20 µM [7]: 78.6%
IC50 [8]: 5.29 µM

COC(=O)[C@]12OC[C@]34[C@H]([C@@H](O)[C@@H]1O)[C@@]1(C)[C@H](O)[C@@H](O)C=C(C)[C@@H]1C[C@H]3OC(=O)[C@H](OC(C)=O)[C@@H]24 [YADANZIOSIDE D]
inhibition in vivo at 5 µM [1]: 48.4%
inhibition in vivo at 10 µM [2]: 59.2%
inhibition [3]: Active
inhibition in vivo at 1.25 µM [4]: 21.4%
inhibition in vivo at 2.5 µM [5]: 38.5%
inhibition in vivo at 20 µM [7]: 70.8%
IC50 [8]: 5.66 µM

COC1=C[C@@H](C)[C@@H]2C[C@H]3OC(=O)C[C@H]4[C@@H](C)[C@H](OC)[C@@H](O)[C@H]([C@@]2(C)C1=O)[C@@]34C
inhibition [3]: inactive

COC(=O)[C@]12OC[C@]34[C@H]([C@@H](O)[C@@H]1O)[C@@]1(C)CC(=O)[C@H](O)[C@@H](C)[C@@H]1C[C@H]3OC(=O)[C@H](OC(=O)C=C(C)C)[C@@H]24 [JAVANICOLIDES E]
inhibition in vivo at 20 µM [7]: 52%

COC(=O)[C@]12OC[C@]34[C@H]([C@@H](O)[C@@H]1O)[C@@]1(C)CC(=O)C(O)=C(C)[C@@H]1C[C@H]3OC(=O)[C@H](OC(=O)C=C(C)C)[C@@H]24 [BRUSATOL]
inhibition in vivo at 5 µM [1]: 64.7%
Ratio IC50 [9]: 34
inhibition in vivo at 10 µM [2]: 71.5%
inhibition [3]: Active
inhibition [10]: Dose-dependent effect
inhibition in vivo at 1.25 µM [4]: 20%
inhibition in vivo at 2.5 µM [5]: 48.8%
inhibition at 20 µM [6]: 77.5%
inhibition in vivo at 20 µM [7]: 88.9%
IC50 [8]: 3.42 µM

COC(=O)[C@@]12OC[C@]34[C@H]([C@@H](O)[C@@H]1O)[C@@]1(C)C=C(O[C@@H]5O[C@H](CO)[C@@H](O)[C@H](O)[C@H]5O)C(=O)[C@@H](C)[C@@H]1C[C@H]3OC(=O)[C@H](OC(=O)C=C(C)C)[C@@H]24 [BRUCEOSIDE A]
inhibition [3]: Active
inhibition in vivo at 20 µM [7]: 24.1%

COC(=O)[C@@]12OC[C@]34[C@H]([C@@H](O)[C@@H]1O)[C@@]1(C)CC(=O)C(O)=C(C)[C@@H]1C[C@H]3OC(=O)[C@H](OC(C)=O)[C@@H]24 [BRUCEINE B]
inhibition in vivo at 5 µM [1]: 65.2%
inhibition in vivo at 10 µM [2]: 81.5%
inhibition [3]: Active
inhibition in vivo at 1.25 µM [4]: 20.5%
inhibition in vivo at 2.5 µM [5]: 40.6%
inhibition at 20 µM [6]: 86.3%
inhibition in vivo at 20 µM [7]: 88.9%
IC50 [8]: 3.47 µM

CC1=CC(=O)[C@@H](O)[C@]2(C)[C@H]3[C@@H](O)[C@H](O)[C@]4(CO)OC[C@@]35[C@@H](C[C@@H]12)OC(=O)[C@H](O)[C@]54O [YADANZIOLIDE A]
inhibition in vivo at 5 µM [1]: 46.1%
inhibition in vivo at 10 µM [2]: 58.7%
inhibition [3]: Active
inhibition in vivo at 1.25 µM [4]: 22.4%
inhibition in vivo at 2.5 µM [5]: 39.2%
inhibition in vivo at 20 µM [7]: 75%
IC50 [8]: 5.5 µM

COC(=O)[C@]12OC[C@@]34[C@@H](CC5=C(C)C(=O)C(O)=C[C@]5(C)[C@H]3[C@@H](O)[C@@H]1O)OC(=O)[C@H](OC(C)=O)[C@@H]24 [DEDYDROBRUCEINE B]
inhibition [3]: Active
inhibition in vivo at 20 µM [7]: 59.1%

COC(=O)[C@]12OC[C@]34[C@H]([C@@H](O)[C@@H]1O)[C@@]1(C)CC(=O)C(O[C@@H]5O[C@H](CO)[C@@H](O)[C@H](O)[C@H]5O)=C(C)[C@@H]1C[C@H]3OC(=O)[C@H](OC(=O)/C=C(\C)C(C)(C)O)[C@@H]24 [Yadanzioside L]
inhibition in vivo at 5 µM [1]: 53.3%
inhibition in vivo at 10 µM [2]: 64.3%
inhibition [3]: Active
inhibition in vivo at 1.25 µM [4]: 20%
inhibition in vivo at 2.5 µM [5]: 35%
inhibition at 20 µM [6]: 54.4%
inhibition in vivo at 20 µM [7]: 73.8%
IC50 [8]: 4.86 µM

COC(=O)[C@]12OC[C@]34[C@H]([C@@H](O)[C@@H]1O)[C@@]1(C)C=C(O[C@@H]5O[C@H](CO)[C@@H](O)[C@H](O)[C@H]5O)C(=O)[C@@H](C)[C@@H]1C[C@H]3OC(=O)[C@H](OC(=O)/C=C(\C)C(C)(C)OC(C)=O)[C@@H]24 [Yadanzioside G]
inhibition [3]: Active
inhibition in vivo at 20 µM [7]: 33.7%

COC(=O)[C@]12OC[C@]34[C@H]([C@@H](O)[C@@H]1O)[C@@]1(C)CC(=O)[C@H](O)[C@@H](C)[C@@H]1C[C@H]3OC(=O)[C@H](OC(=O)/C=C(\C)C(C)(C)OC(C)=O)[C@@H]24 [JAVANICOLIDE F]
inhibition in vivo at 20 µM [7]: 52.1%

COC(=O)[C@]12OC[C@]34[C@H]([C@@H](O)[C@@H]1O)[C@@]1(C)CC(=O)C(O[C@@H]5O[C@H](CO)[C@@H](O)[C@H](O)[C@H]5O)=C(C)[C@@H]1C[C@H]3OC(=O)[C@H](OC(C)=O)[C@@H]24 [YADANZIOSIDE I]
inhibition in vivo at 5 µM [1]: 54.9%
inhibition in vivo at 10 µM [2]: 67.9%
inhibition [3]: Active
inhibition in vivo at 1.25 µM [4]: 26.1%
inhibition in vivo at 2.5 µM [5]: 35.4%
inhibition in vivo at 20 µM [7]: 81.5%
IC50 [8]: 4.22 µM

CNCC(=O)N[C@@H](CO)C(=O)N[C@H]1[C@H](O)[C@@H](O)[C@H](n2ccc(N)nc2=O)O[C@@H]1C(N)=O [NINGNANMYCIN]
inhibition in vivo at 5 µM [1]: 46.6%
inhibition in vivo at 10 µM [2]: 67.5%
inhibition in vivo at 1.25 µM [4]: 28%
inhibition in vivo at 2.5 µM [5]: 37.9%
inhibition in vivo at 20 µM [7]: 25.3%

COC(=O)[C@]12OC[C@]34[C@H]([C@@H](O)[C@@H]1O)[C@@]1(C)C=C(O[C@@H]5O[C@H](CO)[C@@H](O)[C@H](O)[C@H]5O)C(=O)[C@@H](C)[C@@H]1C[C@H]3OC(=O)[C@H](OC(C)=O)[C@@H]24 [YADANZIOSIDE F]
inhibition [3]: Active
inhibition in vivo at 20 µM [7]: 31.1%

CC1=C[C@H](O[C@@H]2O[C@H](CO)[C@@H](O)[C@H](O)[C@H]2O)[C@@H](O)[C@]2(C)[C@H]3[C@@H](O)[C@H](O)[C@]4(C)OC[C@@]35[C@@H](C[C@@H]12)OC(=O)[C@H](O)[C@]54O [YADANZIGAN]
inhibition [3]: Active
inhibition in vivo at 20 µM [7]: 30.6%

CC1=C[C@H](O)[C@@H](O)[C@]2(C)[C@H]3[C@@H](O)[C@H](O)[C@@]4(C)OC[C@@]35[C@@H](C[C@@H]12)OC(=O)[C@H](O)[C@]54O [BRUCEINE E]
inhibition [3]: Active
inhibition in vivo at 20 µM [7]: 28.7%

COC(=O)[C@]12OC[C@]34[C@H]([C@@H](O)[C@@H]1O)[C@@]1(C)CC(=O)C(O[C@@H]5O[C@H](CO)[C@@H](O)[C@H](O)[C@H]5O)=C(C)[C@@H]1C[C@H]3OC(=O)[C@H](OC(=O)C=C(C)C)[C@@H]24 [Bruceoside-B]
inhibition in vivo at 5 µM [1]: 53.8%
inhibition in vivo at 10 µM [2]: 66.7%
inhibition [3]: Active
inhibition in vivo at 1.25 µM [4]: 21.4%
inhibition in vivo at 2.5 µM [5]: 31.7%
inhibition at 20 µM [6]: 90.2%
inhibition in vivo at 20 µM [7]: 78.4%
IC50 [8]: 4.64 µM
